Measured values: ChEMBL document CHEMBL2150914, “Synthesis and biological evaluation of N-arylbenzo[b]thieno[3,2-d]pyrimidin-4-amines and their pyrido and pyrazino analogues as Ser/Thr kinase inhibitors” (Eur J Med Chem, 2012)
pIC50: −log10 of the molar value.

Columns and labels:
[1] = target: Cyclin-dependent kinase 5/CDK5 activator 1 (Homo sapiens, UniProt Q00535); experiment: Inhibition of human recombinant GST-tagged CDK5/p25 expressed in Escherichia coli using histone H1 as substrate and [gamma32P]ATP after 30 mins by scintillation counting
Chain of Cyclin-dependent kinase 5/CDK5 activator 1 (Q00535 whole entry): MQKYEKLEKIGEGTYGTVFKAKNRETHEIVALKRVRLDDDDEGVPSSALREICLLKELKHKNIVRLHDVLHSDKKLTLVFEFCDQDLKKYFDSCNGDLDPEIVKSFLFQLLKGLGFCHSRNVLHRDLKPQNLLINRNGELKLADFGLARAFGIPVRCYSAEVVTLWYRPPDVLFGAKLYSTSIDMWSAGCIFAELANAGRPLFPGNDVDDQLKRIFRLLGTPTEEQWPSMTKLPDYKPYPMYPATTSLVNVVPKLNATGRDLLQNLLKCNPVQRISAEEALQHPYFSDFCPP
Chain of Cyclin-dependent kinase 5/CDK5 activator 1 (Q15078 whole entry, further chain): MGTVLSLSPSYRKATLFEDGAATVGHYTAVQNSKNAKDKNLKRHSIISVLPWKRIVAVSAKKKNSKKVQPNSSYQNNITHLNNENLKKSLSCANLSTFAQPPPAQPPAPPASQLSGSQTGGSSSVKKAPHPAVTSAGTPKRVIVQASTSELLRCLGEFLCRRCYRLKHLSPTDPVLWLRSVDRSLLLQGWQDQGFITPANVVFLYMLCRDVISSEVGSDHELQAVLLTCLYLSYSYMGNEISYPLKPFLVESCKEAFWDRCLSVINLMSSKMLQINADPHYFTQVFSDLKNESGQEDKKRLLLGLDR

[2] = target: Glycogen synthase kinase-3 (Sus scrofa, UniProt B2LUN4+I6LNT8); experiment: Inhibition of pig GSK3alpha/beta isolated from brain using YRRAAVPPSPSLSRHSSPHQpSEDEEE as substrate and [gamma32P]ATP after 30 mins by scintillation counting
Outline: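 Assay run at 30 °C in one of two buffers: buffer A (Tris-HCl pH 7.5 with MgCl2, EGTA, DTT, heparin) or buffer B (Mops pH 7.2 with beta-glycerophosphate, EGTA, MgCl2, DTT, vanadate). Peptide substrate. Blank values subtracted and activity expressed as % of maximal, uninhibited activity. Controls with matching DMSO dilutions.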

[3] = Inhibition of pig CK1delta/epsilon isolated from brain using RRKHAAIGpSAYSITA as substrate and [gamma32P]ATP after 30 mins by scintillation counting; design: species or system Sus scrofa
[4] = target: Dual specificity tyrosine-phosphorylation-regulated kinase 1A (Rattus norvegicus, UniProt Q63470); experiment: Inhibition of rat recombinant GST-tagged DYRK1A expressed in Escherichia coli using KKISGRLSPIMTEQ as substrate and [gamma32P]ATP after 30 mins by scintillation counting
Outline: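 Rat DYRK1A, expressed in E. coli as a GST fusion and purified on glutathione-agarose. Blanks subtracted. Activity given as % of uninhibited maximum. DMSO dilution controls.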

[5] = target: Dual specificity protein kinase CLK1 (Homo sapiens, UniProt P49759); experiment: Inhibition of human recombinant GST-tagged CLK1 expressed in Escherichia coli using GRSRSRSRSRSR as substrate and [gamma32P]ATP after 30 mins by scintillation counting
Chain of Dual specificity protein kinase CLK1 (P49759 whole entry): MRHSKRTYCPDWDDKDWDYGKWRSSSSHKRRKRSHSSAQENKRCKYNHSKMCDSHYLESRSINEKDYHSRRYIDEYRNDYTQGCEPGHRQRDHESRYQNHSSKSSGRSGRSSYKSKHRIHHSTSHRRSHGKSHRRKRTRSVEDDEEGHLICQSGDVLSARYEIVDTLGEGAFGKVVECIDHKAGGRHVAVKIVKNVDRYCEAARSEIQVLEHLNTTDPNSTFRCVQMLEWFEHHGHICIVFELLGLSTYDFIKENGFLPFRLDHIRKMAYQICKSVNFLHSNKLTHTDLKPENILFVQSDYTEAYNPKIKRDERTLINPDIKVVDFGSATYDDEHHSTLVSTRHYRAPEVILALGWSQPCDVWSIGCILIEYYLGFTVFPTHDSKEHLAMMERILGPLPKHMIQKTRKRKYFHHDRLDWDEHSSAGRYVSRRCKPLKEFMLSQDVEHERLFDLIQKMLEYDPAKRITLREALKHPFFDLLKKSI

| Compound | pIC50 [1] | IC50 [2] | pIC50 [3] | pIC50 [4] | pIC50 [5] |
| --- | --- | --- | --- | --- | --- |
| Nc1ncnc2c1sc1ccccc12 | 5.28 | > 10 µM | 6.10 | 5.29 |  |
| c1ccc(Nc2ncnc3c2sc2ccccc23)cc1 | < 5.00 | > 10 µM | < 5.00 | < 5.00 |  |
| COc1ccc(Nc2ncnc3c2sc2ccccc23)cc1 | < 5.00 | > 10 µM | < 5.00 | < 5.00 |  |
| COc1ccc(Nc2ncnc3c2sc2ccccc23)cc1OC | < 5.00 | > 10 µM | < 5.00 | 5.43 |  |
| COc1cc(Nc2ncnc3c2sc2ccccc23)cc(OC)c1 | < 5.00 | > 10 µM | < 5.00 | < 5.00 |  |
| COc1cc(Nc2ncnc3c2sc2ccccc23)cc(OC)c1OC | < 5.00 | > 10 µM | < 5.00 | < 5.00 |  |
| c1ccc2c(c1)sc1c(Nc3ccc4c(c3)OCO4)ncnc12 | < 5.00 | > 10 µM | < 5.00 | < 5.00 |  |
| c1ccc2c(c1)sc1c(Nc3ccc4c(c3)OCCO4)ncnc12 | < 5.00 | > 10 µM | < 5.00 | < 5.00 |  |
| Fc1cc(Br)ccc1Nc1ncnc2c1sc1ccccc12 | < 5.00 | > 10 µM | < 5.00 | < 5.00 |  |
| O=[N+]([O-])c1cc(Nc2ncnc3c2sc2ccccc23)ccc1O | < 5.00 | > 10 µM | < 5.00 | < 5.00 |  |
| c1ccc(Nc2ncnc3c2sc2ncccc23)cc1 | < 5.00 | > 10 µM | 6.74 | < 5.00 | 5.35 |
| COc1ccc(Nc2ncnc3c2sc2ncccc23)cc1 | < 5.00 | > 10 µM | 6.28 | < 5.00 | 5.48 |
| COc1ccc(Nc2ncnc3c2sc2ncccc23)cc1OC | < 5.00 | > 10 µM | < 5.00 | 5.54 | 5.47 |
| COc1cc(Nc2ncnc3c2sc2ncccc23)cc(OC)c1 | < 5.00 | > 10 µM | < 5.00 | < 5.00 | < 5.00 |
| COc1cc(Nc2ncnc3c2sc2ncccc23)cc(OC)c1OC | < 5.00 | > 10 µM | < 5.00 | < 5.00 | < 5.00 |
| c1cnc2sc3c(Nc4ccc5c(c4)OCO5)ncnc3c2c1 | < 5.00 | > 10 µM | 6.36 | < 5.00 | 5.66 |
| c1cnc2sc3c(Nc4ccc5c(c4)OCCO5)ncnc3c2c1 | < 5.00 | > 10 µM | < 5.00 | < 5.00 | < 5.00 |
| Fc1cc(Br)ccc1Nc1ncnc2c1sc1ncccc12 | < 5.00 | > 10 µM | 6.55 | 6.05 | 5.68 |
| O=[N+]([O-])c1cc(Nc2ncnc3c2sc2ncccc23)ccc1O | < 5.00 | > 10 µM | < 5.00 | < 5.00 | < 5.00 |
| Nc1ncnc2c1sc1cccnc12 | < 5.00 | > 10 µM | 5.74 | 5.22 | 5.28 |

| Compound | pIC50 [1] | IC50 [2] | pIC50 [3] | pIC50 [4] | pIC50 [5] |
| --- | --- | --- | --- | --- | --- |
| c1ccc(Nc2ncnc3c2sc2cccnc23)cc1 | < 5.00 | > 10 µM | 5.80 | < 5.00 | < 5.00 |
| COc1ccc(Nc2ncnc3c2sc2cccnc23)cc1 | < 5.00 | > 10 µM | < 5.00 | < 5.00 | < 5.00 |
| COc1ccc(Nc2ncnc3c2sc2cccnc23)cc1OC | < 5.00 | > 10 µM | < 5.00 | 5.43 | < 5.00 |
| COc1cc(Nc2ncnc3c2sc2cccnc23)cc(OC)c1 | < 5.00 | > 10 µM | < 5.00 | < 5.00 | < 5.00 |
| COc1cc(Nc2ncnc3c2sc2cccnc23)cc(OC)c1OC | < 5.00 | > 10 µM | 5.39 | < 5.00 | < 5.00 |
| c1cnc2c(c1)sc1c(Nc3ccc4c(c3)OCO4)ncnc12 | < 5.00 | > 10 µM | < 5.00 | < 5.00 | < 5.00 |
| c1cnc2c(c1)sc1c(Nc3ccc4c(c3)OCCO4)ncnc12 | < 5.00 | > 10 µM | < 5.00 | < 5.00 | < 5.00 |
| Fc1cc(Br)ccc1Nc1ncnc2c1sc1cccnc12 | < 5.00 | > 10 µM | 4.96 | 5.14 | < 5.00 |
| O=[N+]([O-])c1cc(Nc2ncnc3c2sc2cccnc23)ccc1O | < 5.00 | > 10 µM | 6.92 | 5.24 | < 5.00 |
| Nc1ncnc2c1sc1nccnc12 | < 5.00 | > 10 µM | 5.62 | < 5.00 |  |
| c1ccc(Nc2ncnc3c2sc2nccnc23)cc1 | < 5.00 | > 10 µM | 5.30 | < 5.00 |  |
| COc1ccc(Nc2ncnc3c2sc2nccnc23)cc1 | < 5.00 | > 10 µM | < 5.00 | < 5.00 |  |
| COc1ccc(Nc2ncnc3c2sc2nccnc23)cc1OC | < 5.00 | > 10 µM | < 5.00 | < 5.00 |  |
| COc1cc(Nc2ncnc3c2sc2nccnc23)cc(OC)c1 | < 5.00 | > 10 µM | 5.11 | < 5.00 |  |
| COc1cc(Nc2ncnc3c2sc2nccnc23)cc(OC)c1OC | < 5.00 | > 10 µM | < 5.00 | < 5.00 |  |
| c1cnc2c(n1)sc1c(Nc3ccc4c(c3)OCO4)ncnc12 | < 5.00 | > 10 µM | < 5.00 | < 5.00 |  |
| c1cnc2c(n1)sc1c(Nc3ccc4c(c3)OCCO4)ncnc12 | < 5.00 | > 10 µM | < 5.00 | < 5.00 |  |
| Fc1cc(Br)ccc1Nc1ncnc2c1sc1nccnc12 | < 5.00 | > 10 µM | < 5.00 | < 5.00 |  |
| O=[N+]([O-])c1cc(Nc2ncnc3c2sc2nccnc23)ccc1O | < 5.00 | > 10 µM | 5.85 | < 5.00 |  |
| Nc1ncnc2c1sc1ncccc12 | < 5.00 | > 10 µM | 7.51 | 5.55 | 6.17 |
